Legend:
[1] = Selectivity ratio of IC50 for rat L6 cells to IC50 for Leishmania donovani MHOM/ET/67/L82; type: ADME, cell-based; details: for Ratio IC50: l6; for selectivity ratio: L6 cells, read-out: Ratio IC50
Procedure, shortened: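 Ratio of the L-6 cytotoxicity IC50 to the IC50 against axenic L. donovani amastigotes.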

[2] = system: L6; assay: Cytotoxicity against rat L6 cells after 72 hrs by Alamar blue assay; type: cell-based
Procedure, shortened: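 L-6 myoblasts were grown in RPMI 1640 with L-glutamine and 10% FBS at 37 °C, 5% CO2, seeded at 4×10^4 cells/well. After 24 h they were given serial drug dilutions for 72 h. Alamar blue was added for 2 h, and fluorescence read at ex 536/em 588 nm to give IC50.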

[3] = system: Leishmania donovani; assay: Antileishmanial activity against Leishmania donovani MHOM/ET/67/L82 amastigotes infected in syrian golden hamster spleen after 72 hrs; type: functional, organism-based
Procedure, shortened: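 Hamster-maintained spleen amastigotes were grown axenically at 37 °C, 5% CO2 in Cunningham SM medium, pH 5.4, with 10% FBS. 10^5 amastigotes per well were exposed to serial drug dilutions for 72 h. Alamar blue (resazurin) was added for 2 h more, and fluorescence read at ex 536/em 588 nm. IC50 was taken from the sigmoidal inhibition curve versus control.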

[4] = system: Leishmania donovani; assay: Antileishmanial activity against Leishmania donovani MHOM/ET/67/HU3 infected in BALB/c mouse at 0.5 mg/kg, iv for 3 days from day 7 postinfection measured after 14 days by Giemsa staining; type: functional
Procedure, shortened: (§1)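 Female SPF BALB/c mice (6-8 weeks, ~20 g) infected iv via tail vein on day 0 with 1.5×10^7 hamster-spleen-derived amastigotes. Groups of five mice were treated once daily starting day 7. On day 14 the livers were weighed and Giemsa-stained smears prepared. Amastigotes were counted per 500 liver cells and expressed as amastigotes per liver cell × mg liver. % inhibition was calculated versus untreated mice.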

[5] = system: Leishmania donovani; assay: Antileishmanial activity against Leishmania donovani MHOM/ET/67/HU3 infected in BALB/c mouse at 1.5 mg/kg, iv for 3 days from day 7 postinfection measured after 14 days by Giemsa staining; type: functional; procedure, shortened: as §1
[6] = system: Leishmania donovani; assay: Antileishmanial activity against Leishmania donovani MHOM/ET/67/HU3 infected in BALB/c mouse at 50 mg/kg, po for 5 days from day 7 postinfection measured after 14 days by Giemsa staining; type: functional; procedure, shortened: as §1
[7] = system: Leishmania donovani; assay: Antileishmanial activity against Leishmania donovani MHOM/ET/67/HU3 infected in BALB/c mouse at 2 mg/kg, iv for 5 days from day 7 postinfection measured after 14 days by Giemsa staining; type: functional; procedure, shortened: as §1
[8] = system: Leishmania donovani; assay: Antileishmanial activity against Leishmania donovani MHOM/ET/67/L82 infected in NMRI mouse macrophage assessed as reduction in parasite burden after 4 days by Giemsa staining; details: MHOM/ET/67/L82, 4 days
[9] = system: Leishmania donovani; assay: Antileishmanial activity against Leishmania donovani MHOM/ET/67/HU3 infected in BALB/c mouse at 50 mg/kg, ip for 5 days from day 7 postinfection measured after 14 days by Giemsa staining; type: functional; details: MHOM/ET/67/HU3, ip, route intraperitoneal; procedure, shortened: as §1
[10] = system: Leishmania donovani; assay: Antileishmanial activity against Leishmania donovani MHOM/ET/67/HU3 infected in BALB/c mouse at 15 mg/kg, sc for 5 days from day 7 postinfection measured after 14 days by Giemsa staining; type: functional, organism-based; design: dose 15 mg/kg; procedure, shortened: as §1
[11] = system: Leishmania donovani; assay: Antileishmanial activity against Leishmania donovani MHOM/ET/67/HU3 infected in BALB/c mouse at 1.3 mg/kg, iv for 5 days from day 7 postinfection measured after 14 days by Giemsa staining; type: functional; procedure, shortened: as §1
[12] = system: Leishmania donovani; assay: Antileishmanial activity against Leishmania donovani MHOM/ET/67/HU3 infected in BALB/c mouse at 12.5 mg/kg, iv for 5 days from day 7 postinfection measured after 14 days by Giemsa staining; type: functional; procedure, shortened: as §1
[13] = system: Leishmania donovani; assay: Antileishmanial activity against Leishmania donovani MHOM/ET/67/HU3 infected in BALB/c mouse at 0.2 mg/kg, iv for 5 days from day 7 postinfection measured after 14 days by Giemsa staining; type: functional; procedure, shortened: as §1
[14] = system: Leishmania donovani; assay: Antileishmanial activity against Leishmania donovani MHOM/ET/67/HU3 infected in BALB/c mouse at 4.1 mg/kg, iv for 5 days from day 7 postinfection measured after 14 days by Giemsa staining; type: functional; procedure, shortened: as §1
[15] = Leishmania donovani, MHOM/ET/67/L82, Spleen, 72 h

Compound | selectivity ratio [1] | IC50 ([2]; Rattus norvegicus, L6, 72 h) [nM] | IC50 [3, 15] [nM] | other results
CCn1c(=O)/c(=C/C=C2\Sc3ccccc3N2C)s/c1=C\c1sc2ccc(F)cc2[n+]1C.O=C([O-])/C=C\C(=O)O | – | – | – | Ratio IC50 [1]: 2870; IC50 ([2]; l6): 71700 nM; IC50 [3]: 25 nM
CCn1c(=O)/c(=C/N=c2\ccccn2C)s/c1=C\c1sc2ccc(F)cc2[n+]1C | 16 | 31700 | 2020 | –
CCCN1C=CC=c2o/c(=C/C=c3\s/c(=C\c4sc5ccccc5[n+]4C)n(CC)c3=O)nc21 | 2 | 1440 | 690 | –
CCn1c(=O)/c(=C/N=c2n(C)c3ccccc3n2C)s/c1=C\c1sc2ccc(F)cc2[n+]1C | 627 | 80900 | 129 | –
C[C@@H]1[C@H](O)[C@@H](C)/C=C/C=C/C=C/C=C/C=C/C=C/C=C/[C@H](O[C@@H]2O[C@H](C)[C@@H](O)[C@H](N)[C@@H]2O)C[C@@H]2O[C@](O)(C[C@@H](O)C[C@@H](O)[C@H](O)CC[C@@H](O)C[C@@H](O)CC(=O)O[C@H]1C)C[C@H](O)[C@H]2C(=O)O [AMPHOTERICIN B] | – | – | – | inhibition in vivo at 0.5 mg/kg [4]: 78.6%; inhibition in vivo at 1.5 mg/kg [5]: 95.5%
CCn1c(=O)/c(=C/C=c2\nc3c(o2)=CC=CN3C)s/c1=C\c1sc2ccccc2[n+]1C | 40 | 27200 | 677 | –
CCn1c(=O)/c(=C/C=C2\Sc3ccccc3N2C)s/c1=C\c1sc2ccc(F)cc2[n+]1C.CS(=O)(=O)[O-] | – | – | – | Ratio IC50 [1]: 4225; inhibition in vivo at 50 mg/kg [6]: 28%; IC50 ([2]; l6): 84500 nM; inhibition in vivo at 2 mg/kg [7]: 46.4%; IC50 [3]: 20 nM
CCCCCCCCCCCCCCCCOP(=O)([O-])OCC[N+](C)(C)C [MILTEFOSINE] | – | – | 430 | IC50 [8]: 811 nM
CCN1C(=O)/C(=C/C=C2\Sc3ccccc3N2C)S/C1=N\c1sc2ccccc2[n+]1C | 2990 | 156000 | 52 | IC50 [8]: 4690 nM
CCN1C(=O)/C(=C/C=C2\Sc3ccccc3N2C)S/C1=N\c1sc2ccc(Cl)cc2[n+]1C | 757 | 21200 | 28 | inhibition in vivo at 50 mg/kg [9]: 18.2%; IC50 [8]: 80 nM
CCCCN1C=CC=c2o/c(=C/C=c3\s/c(=C\c4sc5ccccc5[n+]4CC)n(CCC)c3=O)nc21 | 99 | 2070 | 21 | –
D-gluconic acid, 2,4:2',4'-O-[oxybis-oxidostibylidyne]bis-, trisodium salt, nonahydrate | – | – | – | inhibition [10]: 62%
CCn1c(=O)/c(=C2\Sc3ccccc3N2C)s/c1=C\c1cccc[n+]1CC | 450 | 115000 | 255 | –
CCn1c(=O)/c(=C/C=c2\nc3c(o2)=CC=CN3C)s/c1=C\c1sc2ccc(F)cc2[n+]1C | 27 | 28500 | 1040 | –
CN1/C(=C/C=c2\s/c(=C\c3sc4ccc(F)cc4[n+]3C)n(CCO)c2=O)Sc2ccccc21 | > 15 | > 169000 | 11600 | –
CCn1c(=O)/c(=C/N=c2\scc(C)n2C)s/c1=C\c1sc2ccc(F)cc2[n+]1C | 91 | 16500 | 182 | –
CCn1c(=O)/c(=C/N=c2\sc(C)cn2C)s/c1=C\c1sc2ccc(F)cc2[n+]1C | 88 | 10400 | 118 | –
CCn1c(=O)/c(=C/C=C2\Sc3ccccc3N2C)s/c1=C\c1sc2ccc(F)cc2[n+]1C.[Cl-] | – | – | – | inhibition in vivo at 1.3 mg/kg [11]: 94.9%; inhibition in vivo at 12.5 mg/kg [12]: 95.4%; Ratio IC50 [1]: > 15000; inhibition in vivo at 50 mg/kg [9]: 31.4%; IC50 ([2]; l6): > 174000 nM; inhibition in vivo at 0.2 mg/kg [13]: 16.1%; inhibition in vivo at 4.1 mg/kg [14]: 97.2%; IC50 [8]: 353 nM; IC50 [3]: 11 nM
CCn1c(=O)/c(=C/C=C2\Sc3ccccc3N2C)s/c1=C\c1sc2ccccc2[n+]1C | 75 | 7980 | 106 | –
